The source of these data is ChEMBL document CHEMBL1127310, “Synthesis and anticonvulsant activities of alpha-acetamido-N-benzylacetamide derivatives containing an electron-deficient alpha-heteroaromatic substituent” (1994).

Holding throughout (format): functional
Assay [1] is filed under the species Mus musculus. Nature of the assay: Median neurologically impairing dose was determined in mice using the rotarod test. In a few lines: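 Male Carworth Farms No. 1 mice dosed ip and placed on a 1-in. knurled rod turning at 6 rpm. Neurotoxicity means failure to stay on the rod for 1 min. Four mice per dose in the screen, then normally eight mice per dose for the dose-response, at time of peak effect.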
In general terms: The rotarod test checks motor coordination on a turning rod.

Assay [2] deals with Mus musculus. Nature of the assay: Effective dose required to prevent tonic extension of the hind limbs in mice in the maximal electroshock seizures (MES) test when administered intraperitoneally. Particulars: Hindlimb, ip. In a few lines:
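Male Carworth Farms No. 1 mice, drug given ip. Seizures elicited by 60-cycle alternating current, 50 mA, for 0.2 s via corneal electrodes. Protection means no tonic hind-limb extension. Phase I screen at 30, 100 and 300 mg/kg. Dose-response then run at varied doses, normally eight mice per dose, at time of peak effect (0.5 h or 0.25 h).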
In general terms: The maximal electroshock test induces tonic seizures with an electrical stimulus.

Assay [3] is described as follows: Protective Index was determined using the ratio of TD50/ED50 value. Put shortly: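 PI is TD50/ED50 in ip-dosed mice. TD50 comes from the rotorod or the horizontal screen test. ED50 comes from the MES test. Not determined when there was no MES activity below 100 mg/kg.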

The term TD50 denotes the dose at which the toxic effect under study appears in half of the subjects. Higher therefore signals lower toxicity. As a reminder, the ED50 is the midpoint of the dose-response relation. As to `CC(=O)NC(C(=O)NCc1ccccc1)c1ccccn1` (centres undefined), the TD50 in the assay listed under Mus musculus [1] is less than 100 mg/kg. Besides, it took a dose of 10.8 mg/kg to reach the 50% effect level in the assay with Mus musculus [2] (ED50). Compound `CC(=O)NC(C(=O)NCc1ccccc1)c1ncco1` (centres undefined) came in with a TD50 in the assay listed under Mus musculus [1] of 38.6 mg/kg. In assay [3], the PI is 3.7.

The compound `CC(=O)NC(C(=O)NCc1ccccc1)c1cnccn1` (centres undefined) came in with a TD50 in the assay listed under Mus musculus [1] of 58.2 mg/kg. Also, the PI in assay [3] amounted to 3.9. The ED50 with Mus musculus [2] was 14.8 mg/kg. Regarding `CC(=O)NC(C(=O)NCc1ccccc1)c1ccccc1` (centres undefined), the TD50 in the assay listed under Mus musculus [1] is more than 40 mg/kg. In the case of `CC(=O)NC(C(=O)NCc1ccccc1)c1nccs1` (centres undefined), the TD50 in the assay filed under Mus musculus [1] is 69.1 mg/kg. The PI in assay [3] came out at 5.7.

On to `CC(=O)NC(C(=O)NCc1ccccc1)c1ccc[nH]1` (centres undefined), for which the TD50 in the assay listed under Mus musculus [1] was less than 100 mg/kg. Compound `CCC1(c2ccccc2)C(=O)NC(=O)NC1=O` [PHENOBARBITAL] had a TD50 in the assay listed under Mus musculus [1] of 69 mg/kg.

In the assay listed under Mus musculus [1], `CC(=O)NC(C(=O)NCc1ccccc1)c1ccco1` (centres undefined) showed a TD50 of approximately 40 mg/kg. The PI in assay [3] is more than 3.9.

In the case of `CC(=O)NC(C(=O)NCc1ccccc1)c1ncccn1` (centres undefined), in the assay listed under Mus musculus [1], the TD50 was 56.7 mg/kg. For the same compound, the PI in assay [3] turned out to be 7. Moreover, the ED50 with Mus musculus [2] came out at 8.1 mg/kg.

With `CC(=O)NC(C(=O)NCc1ccccc1)c1cccs1` (centres undefined), the TD50 in the assay filed under Mus musculus [1] is less than 100 mg/kg. The same measure, in the same setting: then `CC(=O)NC(C(=O)NCc1ccccc1)c1ccsc1` (centres undefined), with less than 100 mg/kg.
